8 molecules from ChEMBL document CHEMBL1144781, “Identification of promiscuous small molecule activators in high-throughput enzyme activation screens” (J Med Chem, 2008) can be followed below.

One experiment has as its target T1, Caspase-2 (Homo sapiens, UniProt P42575).
T1 sequence (P42575 whole entry): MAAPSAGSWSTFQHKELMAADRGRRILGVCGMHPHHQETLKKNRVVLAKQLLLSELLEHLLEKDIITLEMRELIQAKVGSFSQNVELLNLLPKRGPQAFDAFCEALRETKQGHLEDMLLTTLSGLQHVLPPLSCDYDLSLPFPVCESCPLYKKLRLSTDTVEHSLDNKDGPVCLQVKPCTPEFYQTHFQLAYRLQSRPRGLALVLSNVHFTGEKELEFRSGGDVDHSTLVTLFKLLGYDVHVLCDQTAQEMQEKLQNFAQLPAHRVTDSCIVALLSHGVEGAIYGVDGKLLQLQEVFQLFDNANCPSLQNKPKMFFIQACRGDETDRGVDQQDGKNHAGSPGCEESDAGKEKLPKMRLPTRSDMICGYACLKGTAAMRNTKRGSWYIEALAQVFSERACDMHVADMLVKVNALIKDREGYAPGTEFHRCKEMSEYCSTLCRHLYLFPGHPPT
Nature of the experiment: Activation of procaspase 2 after 24 hrs.

The target of another experiment is T2, Caspase-3 (Homo sapiens) (UniProt P42574).
T2 sequence (whole entry): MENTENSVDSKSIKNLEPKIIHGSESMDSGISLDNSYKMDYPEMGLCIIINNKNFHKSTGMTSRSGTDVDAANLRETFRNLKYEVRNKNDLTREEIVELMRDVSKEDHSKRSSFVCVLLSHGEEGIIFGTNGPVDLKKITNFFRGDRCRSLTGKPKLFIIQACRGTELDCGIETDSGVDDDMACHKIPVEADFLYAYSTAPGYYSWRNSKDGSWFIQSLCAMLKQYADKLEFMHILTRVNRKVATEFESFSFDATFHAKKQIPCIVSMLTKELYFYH
Nature of the experiment: Activation of caspase 3 after 30 mins.

Experiment [1] in a line: Activation of procaspase 2 in presence of BSA.
A short description of experiment [2]: Activation of alkaline phosphatase after 30 mins.
Experiment [3] addresses T3, Caspase-2 (Homo sapiens) (UniProt P42575).
T3 sequence (whole entry): T1 sequence (P42575 whole entry)
Description: Increase in procaspase 2 activity after 30 mins in presence of surfactant CHAPS. In a few lines:
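Procaspase-2 was preincubated with compound for a short time (30 min) in CHAPS-containing buffer. Ac-VDVAD-pNA cleavage was then followed by absorbance at 405 nm.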

Experiment [4] concerns the target T3, Caspase-2 (Homo sapiens). Description: Increase in procaspase 2 activity after 16 hrs in presence of surfactant CHAPS. In a few lines: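 Procaspase-2 was incubated with compound for 16 h in buffer containing CHAPS. Activity was then read by adding Ac-VDVAD-pNA substrate and monitoring absorbance at 405 nm.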

Calls of active or inactive are those of the source. The calls are words filed in the database; no cut-off is given here.

What is called EC50 is the concentration at which the effect is half-maximal. Low readings indicate a more potent agent, high ones a less potent agent. Consider `CC1CCCN(CC(O)COc2ccc(C34CC5CC(CC(C5)C3)C4)cc2)C1` (stereo unspecified), for which, at Caspase-2, the midpoint of the response, the EC50, lay at 25 µM. Moreover, the outcome at Caspase-3 (Homo sapiens) was Active.
Turning to `C[C@@H](CCC(=O)NCCC[N+](C)(C)CCCS(=O)(=O)[O-])[C@H]1CC[C@H]2[C@@H]3[C@H](O)C[C@@H]4C[C@H](O)CC[C@]4(C)[C@H]3C[C@H](O)[C@]12C`, the outcome at Caspase-3 (Homo sapiens) was Active. Besides, the result in experiment [1] was inactive.
Consider `NCCCNCCNCCCN`, for which the result (in experiment [2]; at Caspase-3 (Homo sapiens)) was Active. Further, it took 50 µM to reach a half-maximal effect at Caspase-2 (EC50).
Turning to `NCCCNCCCCNCCCN` [SPERMINE], at Caspase-2, a half-maximal effect (EC50) was put at 8.5 µM. At Caspase-3 (Homo sapiens), the outcome was Active.
In the case of `Cc1cc(NNC(=O)C(c2ccccc2)c2ccccc2)c2ccc(C)c(C)c2n1`, the EC50 at Caspase-2 came to 50 µM.
On the same count and under the same terms, the same measure for `CCCCCCCCCCNC(=O)CCC`: 66 µM.
Consider `CN(C)CCNC(=O)COc1ccc(C23CC4CC(CC(C4)C2)C3)cc1`, for which the concentration giving a half-maximal response (EC50) on Caspase-2 was 25 µM. For the same molecule, the outcome on Caspase-3 (Homo sapiens) and on Caspase-2 (Homo sapiens) [4] was Active. The outcome at Caspase-2 (Homo sapiens) [3] was inactive.
`CCCCCCCCCCCCCCCC[n+]1ccccc1`: on Caspase-2, a half-maximal response (EC50) required 21 µM.
